According to ChEMBL document CHEMBL2034823, “Synthesis and antiviral activity of certain second generation methylenecyclopropane nucleosides” (Bioorg Med Chem, 2012):

Legend:
[1] = Cytotoxicity against human HSB2 cells after 7 days by Cell-Titer Glo assay; format: cell-based, CCRF-HSB-2
Summary of the method: (§1)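 Uninfected Akata, BCBL1, HSB-2 or MOLT-3 cells incubated with compound for seven days under the matching antiviral-assay conditions. CellTiter-Glo added and luminescence read. CC50 is the concentration reducing cell number by 50%.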

[2] = Cytotoxicity against human BCBL1 cells after 7 days by Cell-Titer Glo assay; format: cell-based; summary of the method: as §1
Human alphaherpesvirus 3 = test: Antiviral activity against VZV infected in human HFF cells assessed as reduction in cytopathic effect after 7 days by crystal violet staining; format: functional, organism-based; settings: Human alphaherpesvirus 3, HFF, 168 h
Human alphaherpesvirus 1 = test: Antiviral activity against HSV-1 infected in human HFF cells assessed as reduction in cytopathic effect after 3 days by crystal violet staining; format: functional, organism-based; settings: Human alphaherpesvirus 1, HFF, 72 h
Summary of the method: (§2)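 Compound diluted over HFF monolayers, then HSV-1 (E-377) or HSV-2 (MS) added at MOI about 0.01 PFU/cell. Held 3 days in humidified 5% CO2. Stained 4 h with 0.1% crystal violet in formalin, rinsed, dried 24 h, and absorbance read at 595 nm. EC50 is 50% CPE reduction. Duplicate wells.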

Human betaherpesvirus 5 = test: Antiviral activity against HCMV infected in human HFF cells assessed as reduction in cytopathic effect after 8 days by plaque reduction assay; format: functional, organism-based; settings: Human betaherpesvirus 5, HFF, 192 h
Summary of the method: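 HFF monolayers seeded 2 days ahead and infected with AD169 at about 30 plaques per well, with 1 h adsorption. Compound was then added in MEM with 2% FBS, L-glutamine, penicillin, gentamycin and pooled human gamma globulin. After 8 days, neutral red stain and plaque counts by stereomicroscope. EC50 interpolated. Duplicate wells.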

[3] = Cytotoxicity against human Akata cells after 7 days by Cell-Titer Glo assay; format: cell-based; summary of the method: as §1
Human gammaherpesvirus 4 = test: Antiviral activity against EBV Akata infected in human Akata cells assessed as reduction in viral DNA after 72 hrs by hybridization assay; format: functional, organism-based; settings: human gammaherpesvirus 4, Akata
Summary of the method: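 Akata cells kept in RPMI 1640 with 10% FBS, L-glutamine, penicillin and gentamicin. Latent infection was switched to productive by adding goat anti-human IgG, and cells were seeded into compound dilutions made in growth medium. After 72 h the DNA was denatured and blotted onto nylon membrane. Viral DNA was measured with a digoxigenin-labeled probe plus anti-hapten antibody. EC50 is the concentration halving viral DNA. Duplicate wells.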

Human alphaherpesvirus 2 = test: Antiviral activity against HSV-2 infected in human HFF cells assessed as reduction in cytopathic effect after 3 days by crystal violet staining; format: functional, organism-based; settings: Human alphaherpesvirus 2, HFF, 72 h; summary of the method: as §2
[4] = Cytotoxicity against human HFF cells after 3 to 8 days by crystal voilet staining; format: cell-based
Summary of the method: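 Uninfected HFF cells exposed to the same concentrations as in the CPE assays (3 days for HSV, 7 for VZV, […]). Stained with crystal violet. CC50 is the concentration reducing cell number by 50%. Duplicate wells.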

[5] = Antiviral activity against HHV-6A infected in human HSB2 cells assessed as reduction in viral DNA after 7 days by hybridization assay; format: functional, cell-based, Human herpesvirus 6A; settings: Human betaherpesvirus 6A, HSB2, 168 h
Summary of the method: (§3)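 Compound serially diluted in medium. Uninfected HSB-2 cells were infected with HHV-6A (GS)-infected HSB-2 cells, and Molt-3 cells with HHV-6B (Z29)-infected Molt-3 cells. Incubation 7 days at 37 °C. Lysis in 4.5 M NaCl/1.2 M NaOH, then transfer to nylon membrane. Viral DNA quantified by digoxigenin-probe hybridization and EC50 calculated. Duplicate wells.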

Human gammaherpesvirus 8 = test: Antiviral activity against HHV-8 infected in human BCBL1 cells assessed as reduction in viral DNA after 7 days by qPCR analysis; format: functional, organism-based; settings: Human gammaherpesvirus 8, BCBL1, 168 h
Summary of the method: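 BCBL1 cells kept in RPMI 1640 with 10% FBS, penicillin, gentamycin and L-glutamine. Lytic infection induced with phorbol 12-myristate 13-acetate, then cells added to triplicate compound dilutions. Incubation 7 days at 37 °C in humidified CO2. EC50 is the concentration halving viral DNA accumulation.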

[6] = Antiviral activity against HHV-6B infected in human Molt3 cells assessed as reduction in viral DNA after 7 days by hybridization assay; format: functional, cell-based, Human herpesvirus 6B; settings: Human betaherpesvirus 6B, MOLT-3, 168 h; summary of the method: as §3
[7] = Cytotoxicity against human MOLT3 cells after 7 days by Cell-Titer Glo assay; format: cell-based, MOLT-3; summary of the method: as §1

| SMILES | CC50 at 168 h [1] [µM] | CC50 at 168 h [2] [µM] | IC50 (Human alphaherpesvirus 3) [µM] | IC50 (Human alphaherpesvirus 1) [µM] | IC50 (Human betaherpesvirus 5) [nM] | CC50 at 168 h [3] [µM] | IC50 (Human gammaherpesvirus 4) [µM] | IC50 (Human alphaherpesvirus 2) [µM] | CC50 [4] [µM] | IC50 [5] [µM] | IC50 (Human gammaherpesvirus 8) [µM] | IC50 [6] [µM] | CC50 at 168 h [7] [µM] |
| --- | --- | --- | --- | --- | --- | --- | --- | --- | --- | --- | --- | --- | --- |
| Nc1nc(N2CCOCC2)c2ncn(/C=C3/CC3(CO)CO)c2n1 | > 20 | > 20 | > 300 | > 300 | > 300000 | > 24 | > 24 | > 300 | > 300 | > 20 | > 20 | – | – |
| CCOc1nc(N)nc2c1ncn2/C=C1/CC1(CO)CO | > 20 | > 20 | > 100 | > 300 | 1600 | > 20 | 11.9 | > 300 | > 300 | > 20 | > 20 | 11.2 | > 20 |
| CCCOc1nc(N)nc2c1ncn2/C=C1/CC1(CO)CO | > 20 | > 20 | 2.9 | > 300 | 1100 | > 20 | 8.9 | > 300 | > 300 | 18 | 16 | 6.6 | > 20 |
| C=CCOc1nc(N)nc2c1ncn2/C=C1/CC1(CO)CO | > 20 | > 20 | > 300 | > 300 | 1100 | > 20 | 11 | > 300 | > 300 | > 20 | 17 | 11.4 | > 20 |
| CCCCOc1nc(N)nc2c1ncn2/C=C1/CC1(CO)CO | > 20 | > 20 | > 100 | > 300 | 1600 | > 20 | 1.6 | > 300 | > 300 | > 20 | > 20 | 3.2 | > 20 |
| CCCCCOc1nc(N)nc2c1ncn2/C=C1/CC1(CO)CO | > 20 | > 20 | > 60 | > 300 | 500 | > 20 | 0.5 | > 300 | 259 | > 20 | > 20 | > 20 | > 20 |
| CCCCCCOc1nc(N)nc2c1ncn2/C=C1/CC1(CO)CO | > 20 | > 20 | – | > 300 | 3900 | > 20 | 7.3 | > 300 | > 200 | > 20 | > 20 | 9.5 | > 20 |
| CC(C)CSc1nc(N)nc2c1ncn2/C=C1/CC1(CO)CO | 60 | > 20 | > 50 | > 300 | 31000 | > 20 | 2.3 | > 300 | > 300 | > 20 | > 20 | – | – |
| COc1nc(N)nc2nc[nH]c12 | > 20 | 51 | 7.4 | > 300 | 2800 | > 20 | 1 | > 300 | 171 | > 20 | 13 | > 20 | > 20 |
| Nc1nc2c(ncn2COCCO)c(=O)[nH]1 [ACYCLOVIR] | – | – | – | 2.9 | – | – | – | 2.8 | > 300 | – | – | – | – |
| Nc1nc2c(ncn2COC(CO)CO)c(=O)[nH]1 [GANCICLOVIR] | – | – | – | – | 2100 | – | – | – | > 300 | – | – | – | – |
